Source: ChEMBL document CHEMBL1123291, “Modified di- and tripeptides of the C-terminal portion of oxytocin and vasopressin as possible cognition activation agents” (1986)
Residues, ends and D or L forms follow the SMILES beside them. *: point of attachment. Cbz = O=C(OCc1ccccc1)*

Key:
Format in all cases: functional
[1] = system: Rattus norvegicus; assay: Ability (% reversal in rats) to reverse electroconvulsive shock-induced amnesia in rodents at a dose of 0.10 (mg/kg) (following intramuscular dosing)
How it was run: (§1)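 Passive avoidance (step-through, lighted vs darkened compartment). […], ECS (20 mA, 1 s) was given transcorneally via saline-soaked electrodes, and maximal hindlimb extension was required. Drug was given im at selected doses 2 h post-training. One hour later, entry latency to the dark side was recorded, with 60 s counted as retention. At least 75% of ECS controls had to be amnesic. Replicates were mostly not run.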

[2] = system: Rattus norvegicus; assay: Compound was tested for its ability (% reversal in rats) to reverse electroconvulsive shock-induced amnesia in rodents at a dose of 1 (mg/kg) administered intramuscularly (im); how it was run: as §1
[3] = system: Rattus norvegicus; assay: Compound was tested for its ability (% reversal in rats) to reverse electroconvulsive shock-induced amnesia in rodents at a dose of 10 (mg/kg) administered intramuscularly (im).; how it was run: as §1
[4] = system: Rattus norvegicus; assay: Ability (% reversal in rats) to reverse electroconvulsive shock-induced amnesia in rodents at a dose of 0.0010 (mg/kg) (following i.m. administration); how it was run: as §1
[5] = system: Rattus norvegicus; assay: Compound was tested for its ability (% reversal in rats) to reverse electroconvulsive shock-induced amnesia in rodents at a dose of 100 (mg/kg) administered intramuscularly (im); how it was run: as §1
[6] = system: Rattus norvegicus; assay: Ability (% reversal in rats) to reverse electroconvulsive shock-induced amnesia in rodents at a dose of 0.010 (mg/kg) administered intramuscularly (im); how it was run: as §1
[7] = system: Mus musculus; assay: Ability to reverse electroconvulsive shock-induced amnesia in rodents following 0.1 mg/kg i.m. administration.; conditions: route intramuscular; how it was run: as §1
[8] = system: Rattus norvegicus; assay: Compound was tested for its ability (% reversal in rats) to reverse electroconvulsive shock-induced amnesia in rodents at a dose of 0.010 (mg/kg) administered intramuscularly (im).; how it was run: as §1
[9] = system: Mus musculus; assay: Ability to reverse electroconvulsive shock-induced amnesia in rodents following 1 ug/kg i.m. administration.; how it was run: as §1
[10] = system: Mus musculus; assay: Ability to reverse electroconvulsive shock-induced amnesia in rodents following 0.01 mg/kg i.m. administration.; conditions: route intramuscular; how it was run: as §1
[11] = system: Rattus norvegicus; assay: Compound was tested for its ability (% reversal in rats) to reverse electroconvulsive shock-induced amnesia in rodents at a dose of 0.0010 (mg/kg) administered intramuscularly (im).; how it was run: as §1
[12] = system: Rattus norvegicus; assay: Compound was tested for its ability (% reversal in rats) to reverse electroconvulsive shock-induced amnesia in rodents at a dose of 0.10 (mg/kg) administered intramuscularly (im).; how it was run: as §1
[13] = system: Mus musculus; assay: Compound was tested for its ability (% reversal in mice) to reverse electroconvulsive shock-induced amnesia in rodents at a dose of 1 (mg/kg) administered intramuscularly (im); how it was run: as §1
[14] = system: Mus musculus; assay: Compound was tested for its ability (% reversal in mice) to reverse electroconvulsive shock-induced amnesia in rodents at a dose of 100 (mg/kg) administered intramuscularly (im); how it was run: as §1
[15] = system: Mus musculus; assay: Compound was tested for its ability (% reversal in mice) to reverse electroconvulsive shock-induced amnesia in rodents at a dose of 10 (mg/kg) administered intramuscularly (im); how it was run: as §1
[16] = system: Rattus norvegicus; assay: Compound was tested for its ability (% reversal in rats) to reverse electroconvulsive shock-induced amnesia in rodents at a dose of 10 (mg/kg) administered intramuscularly (im); how it was run: as §1
[17] = system: Rattus norvegicus; assay: Compound was tested for its ability (% reversal in rats) to reverse electroconvulsive shock-induced amnesia in rodents at a dose of 0.0001 (mg/kg) administered intramuscularly (im); how it was run: as §1
[18] = system: Rattus norvegicus; assay: Compound was tested for its ability (% reversal in rats) to reverse electroconvulsive shock-induced amnesia in rodents at a dose of 0.1 (mg/kg) administered intramuscularly (im); how it was run: as §1
[19] = system: Mus musculus; assay: Compound was tested for its ability (% reversal in mice) to reverse electroconvulsive shock-induced amnesia in rodents at a dose of 0.1 (mg/kg) administered intramuscularly (im); how it was run: as §1
[20] = system: Rattus norvegicus; assay: Compound was tested for its ability (% reversal in rats) to reverse electroconvulsive shock-induced amnesia in rodents at a dose of 100 (mg/kg) administered intramuscularly (im).; how it was run: as §1
[21] = system: Rattus norvegicus; assay: Compound was tested for its ability (% reversal in rats) to reverse electroconvulsive shock-induced amnesia in rodents at a dose of 0.032 (mg/kg) administered intramuscularly (im); how it was run: as §1
[22] = system: Rattus norvegicus; assay: Compound was tested for its ability (% reversal in rats) to reverse electroconvulsive shock-induced amnesia in rodents at a dose of 0.001 (mg/kg) administered intramuscularly (im); how it was run: as §1
[23] = system: Rattus norvegicus; assay: Compound was tested for its ability (% reversal in rats) to reverse electroconvulsive shock-induced amnesia in rodents at a dose of 1(mg/kg) administered intramuscularly (im); how it was run: as §1
[24] = system: Rattus norvegicus; assay: Compound was tested for its ability (% reversal in rats) to reverse electroconvulsive shock-induced amnesia in rodents at a dose of 0.00010 (mg/kg) administered intramuscularly (im); how it was run: as §1
[25] = system: Rattus norvegicus; assay: Compound was tested for its ability (% reversal in rats) to reverse electroconvulsive shock-induced amnesia in rodents at a dose of 1 (mg/kg) administered intramuscularly (im).; how it was run: as §1
[26] = system: Rattus norvegicus; assay: Compound was tested for its ability (% reversal in rats) to reverse electroconvulsive shock-induced amnesia in rodents at a dose of 50 (mg/kg) administered intramuscularly (im); how it was run: as §1

| SMILES | Reversal [1] [%] | Reversal [2] [%] | Reversal [4] [%] | Reversal [5] [%] | Reversal [6] [%] | Reversal [16] [%] | also measured |
| --- | --- | --- | --- | --- | --- | --- | --- |
| CC(C)CC(CSCC(=O)O)NC(=O)C1CCC(=O)N1C(=O)OCc1ccccc1 (configuration not stated) | 0 | 0 | 33 | 0 | 33 |  | Reversal [3]: 0% |
| COc1ccc(C(=O)N2CCCC2C(=O)NC(CSCC(=O)O)CC(C)C)cc1 (configuration not stated) | 60 |  | 40 |  |  |  | Reversal [7]: 12%; Reversal [8]: 0%; Reversal [9]: 12%; Reversal [10]: 50% |
| CC(C)CC(/C=C/CC(N)=O)NC(=O)C1CCC(=O)N1 (configuration not stated) |  |  |  |  |  |  | Reversal [11]: 11%; Reversal [12]: 44%; Reversal [8]: 0% |
| O=C1COCC2CCCN12 (configuration not stated) | 33 |  | 0 |  | 33 |  | Reversal [13]: 58%; Reversal [14]: 63%; Reversal [15]: 77% |
| CC(C)C[C@@H](CSCC(=O)O)NCC1CCCN1C(=O)OCc1ccccc1 (some centres not stated) | 60 | 60 | 20 | 100 | 80 | 0 |  |
| CC(C)CC(N)CN1CC(=O)NC(CC(C)C)C1 (configuration not stated) | 66 | 20 | 50 | 24 | 83 | 0 | Reversal [17]: 82% |
| NC(=O)COCC(Cc1ccccc1)NC(=O)C1CCCN1C(=O)OCc1ccccc1 (configuration not stated) | 0 | 25 | 11 | 25 | 11 |  | Reversal [13]: 20%; Reversal [3]: 42%; Reversal [14]: 71%; Reversal [15]: 59% |
| O=C(O)COCC1CCCN1C(=O)OCc1ccccc1 (configuration not stated) | 50 | 37 | 40 | 62 | 40 | 62 |  |
| NCCCC[C@H](NC(=O)[C@@H]1CCCN1C(=O)[C@@H]1CSSC[C@H](N)C(=O)N[C@@H](Cc2ccc(O)cc2)C(=O)N[C@@H](Cc2ccccc2)C(=O)N[C@@H](CCC(N)=O)C(=O)N[C@@H](CC(N)=O)C(=O)N1)C(=O)NCC(N)=O | 56 |  | 20 |  |  |  | Reversal [7]: 67%; Reversal [8]: 20%; Reversal [9]: 58%; Reversal [10]: 58% |
| CC(C)CC(CSCC(=O)O)NC(=O)C1CC(=O)CN1C(=O)OCc1ccccc1 (configuration not stated) |  | 100 | 17 |  | 50 | 80 | Reversal [13]: 17%; Reversal [18]: 83%; Reversal [19]: 17%; Reversal [15]: 0% |
| O=C(NC(Cc1ccccc1)CN1C(=O)C2CCCN2C(=O)C1Cc1c[nH]cn1)c1ccccc1 (configuration not stated) | 43 | 50 | 0 | 83 | 0 | 30 |  |
| NC(=O)CNC(=O)[C@H](CCCCNC(=O)OCc1ccccc1)NC(=O)[C@@H]1CCCN1 (H-Pro-Lys(Cbz)-Gly-NH2) | 60 |  | 60 |  |  |  | Reversal [7]: 100%; Reversal [8]: 40%; Reversal [9]: 66%; Reversal [10]: 92% |
| CC(C)C[C@@H](CNCC(N)=O)NC(=O)[C@@H]1CCCN1C(=O)OCc1ccccc1 | 43 | 0 | 43 |  | 43 | 0 | Reversal [20]: 0% |
| CC(C)CC(CS(=O)(=O)CC(=O)O)NC(=O)C1CCCN1C(=O)OCc1ccccc1 (configuration not stated) | 0 |  | 50 |  |  |  | Reversal [21]: 66% |
| CC(C)CC1CN(C[C@H](CC(C)C)NC(=O)[C@@H]2CCCN2C(=O)OCc2ccccc2)CC(=O)N1 (some centres not stated) | 50 | 0 |  | 80 | 17 | 0 | Reversal [22]: 17% |
| CC(C)CC(NCC1CCCN1C(=O)OCc1ccccc1)C(=O)NCC(N)=O (configuration not stated) | 0 | 80 | 11 | 60 | 0 | 60 | Reversal [13]: 85%; Reversal [14]: 57%; Reversal [15]: 67% |
| CC(C)CC(CNCC(=O)O)NCC1CCCN1C(=O)OCc1ccccc1 (configuration not stated) | 14 |  | 0 | 40 | 20 | 0 | Reversal [23]: 10% |
| NC(=O)CNC(=O)[C@H](CCCCNC(=O)OCc1ccccc1)NCC1CCCN1 (some centres not stated) | 33 | 16 | 0 | 83 | 16 | 16 |  |
| CC(C)CC(CSCC(N)=O)NC(=O)C1CCCN1C(=O)OCc1ccccc1 (configuration not stated) | 50 |  | 66 |  |  |  | Reversal [24]: 0%; Reversal [8]: 33% |
| Cc1ccc(S(=O)(=O)N2CCCC2CNC(CNCC(=O)O)CC(C)C)cc1 (configuration not stated) | 40 |  | 0 |  | 0 | 80 | Reversal [25]: 20%; Reversal [26]: 0% |
| CC(C)CC(CNCC(=O)O)NC(=O)C1CCC(=O)N1 (configuration not stated) | 33 |  | 33 | 50 | 33 | 0 | Reversal [25]: 66% |
